In ChEMBL document CHEMBL1148476, “3-(4-Aroyl-1-methyl-1H-2-pyrrolyl)-N-hydroxy-2-propenamides as a new class of synthetic histone deacetylase inhibitors. 2. Effect of pyrrole-C2 and/or -C4 substitutions on biological activity” (J Med Chem, 2004):
pIC50: −log10 of the molar value. Activity calls are given as the source filed them. No cut-off for these calls is given here. Non-standard residues stand in square brackets, D forms with d. Residues, ends and D or L forms follow the SMILES beside them. ξ: configuration not given here. Aoe(9ξ) = N[C@@H](CCCCCC(=O)C1CO1)C(=O)O; dPip = O=C(O)[C@H]1CCCCN1

How the values were obtained:
Histone deacetylase HD2 [1] = molecular target: T1, Histone deacetylase HD2 (Zea mays, UniProt Q94F81); test: Concentration required for inhibition of histone deacetylase HD2 in vitro.
T1 sequence (Q94F81 whole entry): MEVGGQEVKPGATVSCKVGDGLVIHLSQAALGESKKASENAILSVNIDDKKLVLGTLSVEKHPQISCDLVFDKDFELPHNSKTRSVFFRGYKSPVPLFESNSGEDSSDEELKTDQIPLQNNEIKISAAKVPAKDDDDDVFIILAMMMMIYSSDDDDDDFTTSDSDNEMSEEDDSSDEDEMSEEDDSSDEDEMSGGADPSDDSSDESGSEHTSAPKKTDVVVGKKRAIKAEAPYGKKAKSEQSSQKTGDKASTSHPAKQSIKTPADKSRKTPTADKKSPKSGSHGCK

Histone deacetylase HD2 [2] = molecular target: T1, Histone deacetylase HD2; test: (§1) Inhibitory concentration against histone deacetylase HD2 enzyme.
In short: (§2)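 Maize HD2, purified by anion exchange, heparin/histone affinity and size exclusion chromatography, incubated 30 min at 30 °C with [3H]acetate-prelabeled chicken reticulocyte core histones (1 mg/mL). Stopped with HCl/acetate and extracted into ethyl acetate. Released [3H]acetic acid in the upper phase was counted by liquid scintillation. Compounds started at 40 µM and active ones were diluted further. Blank solvents served as negative controls. IC50 values are from triple determinations.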

[3] = molecular target: T2, Histone deacetylase HD2 (Zea mays) (UniProt Q94F81); test: Ability to inhibit maize histone deacetylase enzyme in vitro using [3H]acetate-prelabeled chicken reticulocyte histones at 21.7 uM; in short: as §2
T2 sequence (whole entry): T1 sequence (Q94F81 whole entry)

[4] = molecular target: T2, Histone deacetylase HD2 (Zea mays); test: Ability to inhibit maize histone deacetylase enzyme in vitro using [3H]acetate-prelabeled chicken reticulocyte histones at 28.2 uM; in short: as §2
[5] = molecular target: T2, Histone deacetylase HD2 (Zea mays); test: Ability to inhibit maize histone deacetylase enzyme in vitro using [3H]acetate-prelabeled chicken reticulocyte histones at 24.8 uM; in short: as §2
[6] = molecular target: T2, Histone deacetylase HD2 (Zea mays); test: Ability to inhibit maize histone deacetylase enzyme in vitro using [3H]acetate-prelabeled chicken reticulocyte histones at 30 uM; No inhibition; in short: as §2
[7] = molecular target: T2, Histone deacetylase HD2 (Zea mays); test: as §1; in short: as §2
[8] = molecular target: T2, Histone deacetylase HD2 (Zea mays); details: 25 uM
[9] = molecular target: T2, Histone deacetylase HD2 (Zea mays); test: Ability to inhibit maize histone deacetylase enzyme in vitro using [3H]acetate-prelabeled chicken reticulocyte histones at 27 uM; in short: as §2
[10] = molecular target: T2, Histone deacetylase HD2 (Zea mays); test: Ability to inhibit maize histone deacetylase enzyme in vitro using [3H]acetate-prelabeled chicken reticulocyte histones at 29 uM
In short: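 Maize HD2 purified by anion exchange, heparin/histone affinity and size exclusion chromatography. Enzyme incubated 30 min at 30 °C with [3H]acetate-prelabeled chicken reticulocyte core histones (1 mg/mL). Stopped with HCl/acetate, then extracted into ethyl acetate; released [3H]acetic acid in the upper phase counted by liquid scintillation. Triple determinations; blank solvent as negative control.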

[11] = molecular target: T2, Histone deacetylase HD2 (Zea mays); test: Ability to inhibit maize histone deacetylase enzyme in vitro using [3H]acetate-prelabeled chicken reticulocyte histones at 28 uM; in short: as §2
[12] = molecular target: T2, Histone deacetylase HD2 (Zea mays); details: 22.4 uM
[13] = molecular target: T2, Histone deacetylase HD2 (Zea mays); test: Ability to inhibit maize histone deacetylase enzyme in vitro using [3H]acetate-prelabeled chicken reticulocyte histones at 24 uM
In short: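 Maize HD2 purified by anion exchange, heparin/histone affinity and size exclusion chromatography. Enzyme incubated 30 min at 30 °C with [3H]acetate-prelabeled chicken reticulocyte core histones (1 mg/mL stock). Reaction stopped with HCl/acetate plus ethyl acetate, then centrifuged. Released [3H]acetic acid in the upper phase counted by liquid scintillation. Blank solvent served as negative control. Triple determinations.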

[14] = molecular target: T2, Histone deacetylase HD2 (Zea mays); test: Ability to inhibit maize histone deacetylase enzyme in vitro using [3H]acetate-prelabeled chicken reticulocyte histones at 23.3 uM; in short: as §2
[15] = molecular target: T2, Histone deacetylase HD2 (Zea mays); test: Ability to inhibit maize histone deacetylase enzyme in vitro using [3H]acetate-prelabeled chicken reticulocyte histones at 30 uM; NI = No inhibition; in short: as §2
[16] = molecular target: T2, Histone deacetylase HD2 (Zea mays); test: Ability to inhibit maize histone deacetylase enzyme in vitro using [3H]acetate-prelabeled chicken reticulocyte histones at 25.8 uM; in short: as §2
[17] = molecular target: T2, Histone deacetylase HD2 (Zea mays); test: Ability to inhibit maize histone deacetylase enzyme in vitro using [3H]acetate-prelabeled chicken reticulocyte histones at 25.7 uM; in short: as §2
[18] = molecular target: T2, Histone deacetylase HD2 (Zea mays); test: Ability to inhibit maize histone deacetylase enzyme in vitro using [3H]acetate-prelabeled chicken reticulocyte histones at 21.3 uM; in short: as §2
[19] = molecular target: T2, Histone deacetylase HD2 (Zea mays); test: Ability to inhibit maize histone deacetylase enzyme in vitro using [3H]acetate-prelabeled chicken reticulocyte histones at 26 uM; in short: as §2
[20] = molecular target: T2, Histone deacetylase HD2 (Zea mays); test: Ability to inhibit maize histone deacetylase enzyme in vitro using [3H]acetate-prelabeled chicken reticulocyte histones at 29.8 uM; in short: as §2
[21] = molecular target: T2, Histone deacetylase HD2 (Zea mays); details: 24.6 uM
[22] = molecular target: T2, Histone deacetylase HD2 (Zea mays); test: Ability to inhibit maize histone deacetylase enzyme in vitro using [3H]acetate-prelabeled chicken reticulocyte histones at 23.9 uM; in short: as §2
[23] = molecular target: T2, Histone deacetylase HD2 (Zea mays); test: Ability to inhibit maize histone deacetylase enzyme in vitro using [3H]acetate-prelabeled chicken reticulocyte histones at 20.8 uM; in short: as §2
[24] = molecular target: T2, Histone deacetylase HD2 (Zea mays); test: Ability to inhibit maize histone deacetylase enzyme in vitro using [3H]acetate-prelabeled chicken reticulocyte histones at 22.6 uM; in short: as §2

Cn1cc(C(=O)CCCCCCc2ccccc2)cc1/C=C/C(=O)NO
pIC50 (Histone deacetylase HD2 [1]): 6.58 | pIC50 (Histone deacetylase HD2 [2]): 6.58 | inhibition [3]: 95%

Cn1cc(C(=O)Cc2ccccc2)cc1CC(=O)NO
pIC50 (Histone deacetylase HD2 [1]): 4.97 | inhibition [4]: 62.8% | pIC50 (Histone deacetylase HD2 [2]): 4.97

Cn1cc(C(=O)C2CC2c2ccccc2)cc1/C=C/C(=O)NO (stereo unspecified)
pIC50 (Histone deacetylase HD2 [1]): 6.51 | inhibition [5]: 97.6% | pIC50 (Histone deacetylase HD2 [2]): 6.51

O=C(CCCCC[C@@H]1NC(=O)[C@H]2CCCCN2C(=O)[C@H](Cc2ccccc2)NC(=O)[C@H](Cc2ccccc2)NC1=O)C1CO1 (stereo partly specified) [TRAPOXIN A] (cyclo(FF[dPip][Aoe(9ξ)]))
pIC50 (Histone deacetylase HD2 [1]): 8.00

Cn1cc(C(=O)c2ccccc2)cc1CC(=O)NO
pIC50 (Histone deacetylase HD2 [1]): 4.46 | pIC50 (Histone deacetylase HD2 [2]): 4.46

Cn1cc(C(=O)Cc2ccccc2)cc1C=C(C(=O)O)C(=O)O
inhibition [6]: inactive | Log IC50 [7]: inactive

C/C(=C\c1cc(C(=O)/C=C/c2ccccc2)cn1C)C(=O)NO
pIC50 (Histone deacetylase HD2 [1]): 5.89 | pIC50 (Histone deacetylase HD2 [2]): 5.89 | inhibition [8]: 96%

CC/C(=C\c1cc(C(=O)/C=C/c2ccccc2)cn1C)C(=O)NO
inhibition [6]: inactive | Log IC50 [7]: inactive

Cn1cc(C(=O)Cc2ccccc2)cc1CCC(=O)NO
pIC50 (Histone deacetylase HD2 [1]): 5.92 | pIC50 (Histone deacetylase HD2 [2]): 5.92 | inhibition [9]: 96%

CCCC(CCC)C(=O)O [VALPROATE SODIUM]
pIC50 (Histone deacetylase HD2 [1]): 3.89

Cn1cc(C(=O)Cc2ccccc2)cc1/C=C/C(=O)NO
pIC50 (Histone deacetylase HD2 [1]): 7.00 | inhibition [10]: 96% | pIC50 (Histone deacetylase HD2 [2]): 7.00

Cn1cc(C(=O)/C=C/c2ccccc2)cc1/C=C/C(=O)NO
pIC50 (Histone deacetylase HD2 [1]): 6.00 | inhibition [11]: 95% | pIC50 (Histone deacetylase HD2 [2]): 6.00

Cn1cc(C(=O)Cc2ccccc2)cc1C=C(C(=O)NO)C(=O)NO
pIC50 (Histone deacetylase HD2 [1]): 6.70 | pIC50 (Histone deacetylase HD2 [2]): 6.70 | inhibition [12]: 91%

Cn1cc(C(=O)c2cccc3ccccc23)cc1/C=C/C(=O)NO
inhibition [13]: 93.6% | pIC50 (Histone deacetylase HD2 [1]): 6.84 | pIC50 (Histone deacetylase HD2 [2]): 6.84

Cn1cc(C(=O)CCCCc2ccccc2)cc1/C=C/C(=O)NO
pIC50 (Histone deacetylase HD2 [1]): 6.96 | pIC50 (Histone deacetylase HD2 [2]): 6.96 | inhibition [14]: 94%

CC/C(=C\c1cc(C(=O)Cc2ccccc2)cn1C)C(=O)NO
inhibition [6]: inactive | Log IC50 [7]: inactive

Cn1cc(C(=O)c2ccccc2)cc1C=C(C(=O)O)C(=O)O
inhibition [15]: inactive | Log IC50 [7]: inactive

CC/C(=C\c1cc(C(=O)c2ccccc2)cn1C)C(=O)NO
inhibition [16]: 37% | Log IC50 [7]: inactive

Cn1cc(C(=O)CCc2ccccc2)cc1/C=C/C(=O)NO
pIC50 (Histone deacetylase HD2 [1]): 7.37 | inhibition [17]: 98% | pIC50 (Histone deacetylase HD2 [2]): 7.37

Cn1cc(C(=O)C2(c3ccccc3)CC2)cc1/C=C/C(=O)NO
pIC50 (Histone deacetylase HD2 [1]): 7.00 | inhibition [18]: 94.2% | pIC50 (Histone deacetylase HD2 [2]): 7.00

C/C(=C\c1cc(C(=O)Cc2ccccc2)cn1C)C(=O)NO
pIC50 (Histone deacetylase HD2 [1]): 5.85 | inhibition [19]: 95% | pIC50 (Histone deacetylase HD2 [2]): 5.85

Cn1c(CC(=O)NO)ccc1C(=O)c1ccccc1
pIC50 (Histone deacetylase HD2 [1]): 4.69 | inhibition [20]: 61.3% | pIC50 (Histone deacetylase HD2 [2]): 4.69

Cn1cc(C(=O)CCCc2ccccc2)cc1/C=C/C(=O)NO
pIC50 (Histone deacetylase HD2 [1]): 6.89 | pIC50 (Histone deacetylase HD2 [2]): 6.89 | inhibition [21]: 94%

C/C(=C\c1cc(C(=O)c2ccccc2)cn1C)C(=O)NO
pIC50 (Histone deacetylase HD2 [1]): 5.57 | pIC50 (Histone deacetylase HD2 [2]): 5.57 | inhibition [9]: 83%

Cn1c(CC(=O)NO)ccc1C(=O)Cc1ccccc1
pIC50 (Histone deacetylase HD2 [1]): 4.77 | inhibition [4]: 64.2% | pIC50 (Histone deacetylase HD2 [2]): 4.77

Cn1cc(C(=O)c2ccccc2)cc1/C=C/C=C/C(=O)NO
pIC50 (Histone deacetylase HD2 [1]): 6.11 | inhibition [11]: 94% | pIC50 (Histone deacetylase HD2 [2]): 6.11

Cn1cc(C(=O)/C=C/c2ccccc2)cc1/C=C/C=C/C(=O)NO
inhibition [22]: 66% | pIC50 (Histone deacetylase HD2 [1]): 5.00 | pIC50 (Histone deacetylase HD2 [2]): 5.00

Cn1cc(C(=O)CCCCCCCc2ccccc2)cc1/C=C/C(=O)NO
pIC50 (Histone deacetylase HD2 [1]): 6.68 | inhibition [23]: 96% | pIC50 (Histone deacetylase HD2 [2]): 6.68

Cn1cc(C(=O)Cc2ccccc2)cc1/C=C/C=C/C(=O)NO
pIC50 (Histone deacetylase HD2 [1]): 5.83 | inhibition [5]: 89.8% | pIC50 (Histone deacetylase HD2 [2]): 5.83

Cn1cc(C(=O)CCCCCc2ccccc2)cc1/C=C/C(=O)NO
inhibition [24]: 97.2% | pIC50 (Histone deacetylase HD2 [1]): 7.15 | pIC50 (Histone deacetylase HD2 [2]): 7.15

Cn1cc(C(=O)c2ccc3ccccc3c2)cc1/C=C/C(=O)NO
inhibition [13]: 93.8% | pIC50 (Histone deacetylase HD2 [1]): 6.94 | pIC50 (Histone deacetylase HD2 [2]): 6.94

Cn1cc(C(=O)c2ccccc2)cc1C=C(C(=O)NO)C(=O)NO
pIC50 (Histone deacetylase HD2 [1]): 4.18 | pIC50 (Histone deacetylase HD2 [2]): 4.18 | inhibition [14]: 22.7%
